Experimental data: ChEMBL document CHEMBL4004836, “Design, synthesis and anticancer properties of IsoCombretaQuinolines as potent tubulin assembly inhibitors” (Eur J Med Chem, 2017)
Active and inactive are the calls of the source. The calls are words filed in the database; no cut-off is given here.

How the values were obtained:
[1] = Cytotoxicity against human U87 cells assessed as decrease in cell growth after 72 hrs by resazurin dye-based fluorimetric method; assay type: functional, U-87MG ATCC; details: U-87 MG
Outline: (§1)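 Lines grown in RPMI 1640 with 10% FCS and 1% glutamine, 37 °C, 5% CO2. K562R is a doxorubicin-resistant K562 line. Seeded 5 × 10^3 cells/well, compound in DMSO (<0.1%) added after 24 h, then 72 h exposure. Resazurin for 2 h, fluorescence ex 560/em 590 nm. IC50 from 50% fluorescence drop versus untreated cells. Triplicate, averaged.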

[2] = Inhibition of sheep brain tubulin assembly by DAPI staining-based fluorimetric method; set-up: species or system Ovis aries
Outline: (§2)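 Sheep brain tubulin purified by two assembly-disassembly cycles, about 2-3 mg/mL in 0.1 M MES, 0.5 mM MgCl2, 1 mM EGTA, 1 mM GTP, pH 6.6. Assembly followed by DAPI fluorescence at 37 °C. IC50 = concentration halving maximum assembly rate versus no compound. Single-point values given as % inhibition at 100 µM. Mean of three experiments.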

A549 [3] = test: Cytotoxicity against human A549 cells assessed as decrease in cell growth after 72 hrs by resazurin dye-based fluorimetric method; assay type: functional; details: A549, 72 h
Outline: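 A549 grown in DMEM (4.5 g/L glucose, 10% FCS, 1% glutamine), 37 °C, 5% CO2. Seeded 5 × 10^3 cells/well, compound in DMSO (<0.1%) added after 24 h, 72 h exposure. Resazurin (CellTiter-Blue) for 2 h, fluorescence ex 560/em 590 nm. IC50 = concentration halving fluorescence versus untreated cells. Triplicate; mean of three experiments.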

K-562R = test: Cytotoxicity against human K562R cells assessed as decrease in cell growth after 72 hrs by resazurin dye-based fluorimetric method; assay type: functional; outline: as §1
HCT-116 = test: Cytotoxicity against human HCT116 cells assessed as decrease in cell growth after 72 hrs by resazurin dye-based fluorimetric method; assay type: functional; details: HCT-116, 72 h; outline: as §1
K562 = test: Cytotoxicity against human K562 cells assessed as decrease in cell growth after 72 hrs by resazurin dye-based fluorimetric method; assay type: functional; details: K562, 72 h; outline: as §1
Ovis aries = species on record: Ovis aries; test: Inhibition of sheep brain tubulin assembly at 100 uM by DAPI staining-based fluorimetric method relative to control; outline: as §2
A549 [4] = test: Induction of microtubule network fragmentation in human A549 cells after 24 hrs by DAPI staining-based inverted microscopic method; assay type: cell-based
Outline: (§3)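 A549 cells on chamber slides, 24 h with or without compound. Fixed in 2% paraformaldehyde for 30 min, permeabilized with 0.25% Triton X-100, blocked with 1% BSA/10% goat serum. Mouse anti-β-tubulin overnight at 4 °C, then Alexa 647 secondary with Hoechst 33258 for 2 h, Alexa 488 phalloidin for F-actin. Imaged by inverted microscope, 60X oil objective.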

A549 [5] = test: Cell cycle arrest in human A549 cells assessed as accumulation at G2/M phase at 10 nM after 24 hrs by propidium iodide staining-based flow cytometric method; assay type: functional
Outline: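 Exponentially growing A549 cells exposed for 24 h to 0.5, 1, 5 or 10 nM, with DMSO alone as control. DNA content read by propidium iodide staining and flow cytometry to give the cell-cycle profile.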

A549 [6] = test: Disruption of microtubule network organization in human A549 cells assessed as decrease in mitotic spindle formation after 24 hrs by DAPI staining-based inverted microscopic method; assay type: cell-based; outline: as §3

Structure (SMILES) | IC50 [1] [nM] | IC50 [2] [nM] | IC50 (A549 [3]) [nM] | IC50 (K-562R) [nM] | IC50 (HCT-116) [nM] | IC50 (K562) [nM] | inhibition (Ovis aries) [%] | Activity (A549 [4]) | Activity (A549 [5]) | Activity (A549 [6])
C=C(c1ccc(OC)cc1)c1cc(C#N)nc2ccccc12 | 1 | 1100 | 50 | 0.9 | 1.6 | 9 |  |  |  | 
C=C(c1ccc(OC)c(O)c1)c1nc(C)nc2ccccc12 | 6.1 | 600 |  |  |  |  |  |  |  | 
C=C(c1ccc(OC)cc1)c1cc(C)nc2ccccc12 | 21 | 1100 | 18.5 | 0.7 | 3 | 17 |  |  |  | 
C=C(c1ccc(OC)cc1)c1cc(C(=O)OC)nc2ccccc12 | 2.3 | 3900 |  | 18 | 160 | 88 |  |  |  | 
C=C(c1ccc(OC)cc1)c1cc(C(N)=O)nc2ccccc12 | 240 | 23800 |  |  |  |  |  |  |  | 
C=C(c1ccc(OC)cc1)c1cc(C(=O)O)nc2ccccc12 | 75 |  |  |  |  |  | 29 |  |  | 
C=C(c1ccc(OC)c(O)c1)c1cc(OC)c(OC)c(OC)c1 | 7.8 | 2000 | 8.2 | 1.1 |  | 0.8 |  |  |  | 
C=C(c1ccc(OC)cc1)c1nc(C)cc2ccccc12 | 300 |  |  |  |  |  | 53 |  |  | 
COc1ccc(C(=CC#N)c2cc(C)nc3ccccc23)cc1 | 0.25 | 1900 | 79 | 6.6 | 13.2 | 17 |  |  |  | 
COc1ccc(C(=O)c2cc(C)nc3ccccc23)cc1 | 25 | 7200 |  | 52 | 130 | 139 |  |  |  | 
C=C(c1ccc(OC)c(O)c1)c1cc(C)nc2ccccc12 | 1.5 | 3900 | 0.4 | 2.4 | 0.9 | 1.8 |  | Dose-dependent effect | Active | Dose-dependent effect
C=C(c1ccc(OC)cc1)c1cc(C)cc2ccccc12 | 140 | 17100 |  |  |  |  |  |  |  | 
C=C(c1ccc(OC)cc1)c1cc(CO)nc2ccccc12 | 390 | 14300 |  |  |  |  |  |  |  | 
C=C(c1ccc(OC)cc1)c1cc(C(F)(F)F)nc2ccccc12 | 21.7 |  |  |  |  |  |  |  |  | 
C=C(c1ccc(OC)cc1)c1nc2ccccc2nc1C | 690 |  |  |  |  |  | 24 |  |  | 
C=C(c1ccc(OC)cc1)c1nc(C)nc2ccccc12 | 40 |  |  |  |  |  |  |  |  | 
C=C(c1ccc(OC)c(F)c1)c1cc(C)nc2ccccc12 | 4 | 2200 | 9.5 | 2.4 | 9.6 | 5 |  |  |  | 
